Measured values as given in ChEMBL document CHEMBL3856218, “Polycyclic Polyprenylated Acylphloroglucinol Congeners from Hypericum scabrum” (J Nat Prod, 2016).
pIC50: −log10 of the molar value.

How the values were obtained:
[1] = molecular target: Sodium-dependent noradrenaline transporter (Homo sapiens, UniProt P23975); experiment: Inhibition of norepinephrine transporter (unknown origin) assessed as suppression of synaptosomal uptake of norepinephrine
[2] = molecular target: Sodium-dependent dopamine transporter (Homo sapiens, UniProt Q01959); experiment: Inhibition of dopamine transporter (unknown origin) assessed as suppression of synaptosomal uptake of dopamine
[3] = Inhibition of GABA transporter (unknown origin) assessed as suppression of synaptosomal uptake of GABA; design: species or system Homo sapiens
[4] = Inhibition of glutamate transporter (unknown origin) assessed as suppression of synaptosomal uptake of L-glutamate; design: species or system Homo sapiens
[5] = Cytotoxicity against human A549 cells at 10^-5 M by MTT assay relative to control; format: functional
[6] = Cytotoxicity against human Bel7402 cells at 10^-5 M by MTT assay relative to control; format: functional; conditions: Bel-7402
[7] = Cytotoxicity against human HCT8 cells at 10^-5 M by MTT assay relative to control; format: functional; conditions: HCT-8
[8] = Hepatoprotective activity in human HepG2 cells assessed as inhibition of paracetamol-induced cell damage at 10 uM preincubated for 1 hr followed by paracetamol addition measured after 24 hrs by MTT assay relative to control; format: functional
Method in brief: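 HepG2 cells damaged with paracetamol, test agents at 10 μM, with bicyclol (10 μM) as the positive control. Viability was read by MTT colorimetric assay and expressed as % of normal, and inhibition as % of paracetamol control. Values are mean ± SD, n = 3 (normal and control wells n = 6).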

[9] = Neuroprotective activity against glutamate-induced toxicity in human SK-N-SH cells assessed as cell viability at 10 uM after 24 hrs by MTT assay (reference value: 61.9 +/- 0.9%); format: functional; conditions: read-out: Activity
[10] = molecular target: Sodium-dependent serotonin transporter (Homo sapiens, UniProt P31645); experiment: Inhibition of serotonin transporter (unknown origin) assessed as suppression of synaptosomal uptake of serotonin
Chain of Sodium-dependent serotonin transporter (P31645 whole entry): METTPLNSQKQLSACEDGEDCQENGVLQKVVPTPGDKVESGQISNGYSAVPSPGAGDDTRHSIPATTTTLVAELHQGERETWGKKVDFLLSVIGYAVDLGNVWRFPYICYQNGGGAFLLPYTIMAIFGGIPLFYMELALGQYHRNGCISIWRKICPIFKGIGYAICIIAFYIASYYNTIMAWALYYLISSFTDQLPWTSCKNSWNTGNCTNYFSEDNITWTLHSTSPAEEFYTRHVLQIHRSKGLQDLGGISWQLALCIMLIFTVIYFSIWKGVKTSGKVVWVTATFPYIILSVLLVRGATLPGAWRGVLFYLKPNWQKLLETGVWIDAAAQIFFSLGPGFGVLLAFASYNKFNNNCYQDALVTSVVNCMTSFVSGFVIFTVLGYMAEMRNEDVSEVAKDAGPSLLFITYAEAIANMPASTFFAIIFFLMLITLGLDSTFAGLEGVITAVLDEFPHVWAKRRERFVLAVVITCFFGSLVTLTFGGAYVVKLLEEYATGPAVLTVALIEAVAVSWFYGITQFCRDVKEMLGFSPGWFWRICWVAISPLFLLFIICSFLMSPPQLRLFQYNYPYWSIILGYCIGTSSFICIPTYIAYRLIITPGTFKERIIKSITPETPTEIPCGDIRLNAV

Chain of Sodium-dependent noradrenaline transporter (P23975 whole entry): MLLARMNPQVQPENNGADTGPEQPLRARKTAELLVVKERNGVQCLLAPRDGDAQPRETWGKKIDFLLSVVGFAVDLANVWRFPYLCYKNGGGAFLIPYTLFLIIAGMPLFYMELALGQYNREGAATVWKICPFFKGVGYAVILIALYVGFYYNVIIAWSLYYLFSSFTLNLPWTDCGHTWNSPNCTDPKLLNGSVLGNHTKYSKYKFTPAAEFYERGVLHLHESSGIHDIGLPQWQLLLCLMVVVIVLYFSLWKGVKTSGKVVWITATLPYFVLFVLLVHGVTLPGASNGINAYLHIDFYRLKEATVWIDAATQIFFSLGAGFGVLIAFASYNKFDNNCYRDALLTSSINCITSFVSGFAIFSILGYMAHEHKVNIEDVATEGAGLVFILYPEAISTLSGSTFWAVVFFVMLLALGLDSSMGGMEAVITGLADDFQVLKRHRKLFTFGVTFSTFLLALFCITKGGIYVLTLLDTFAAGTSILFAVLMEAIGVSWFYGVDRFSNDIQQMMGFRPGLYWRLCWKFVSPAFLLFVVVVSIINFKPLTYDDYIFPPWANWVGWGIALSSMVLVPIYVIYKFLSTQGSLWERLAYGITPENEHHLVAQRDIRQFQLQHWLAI
Chain of Sodium-dependent dopamine transporter (Q01959 whole entry): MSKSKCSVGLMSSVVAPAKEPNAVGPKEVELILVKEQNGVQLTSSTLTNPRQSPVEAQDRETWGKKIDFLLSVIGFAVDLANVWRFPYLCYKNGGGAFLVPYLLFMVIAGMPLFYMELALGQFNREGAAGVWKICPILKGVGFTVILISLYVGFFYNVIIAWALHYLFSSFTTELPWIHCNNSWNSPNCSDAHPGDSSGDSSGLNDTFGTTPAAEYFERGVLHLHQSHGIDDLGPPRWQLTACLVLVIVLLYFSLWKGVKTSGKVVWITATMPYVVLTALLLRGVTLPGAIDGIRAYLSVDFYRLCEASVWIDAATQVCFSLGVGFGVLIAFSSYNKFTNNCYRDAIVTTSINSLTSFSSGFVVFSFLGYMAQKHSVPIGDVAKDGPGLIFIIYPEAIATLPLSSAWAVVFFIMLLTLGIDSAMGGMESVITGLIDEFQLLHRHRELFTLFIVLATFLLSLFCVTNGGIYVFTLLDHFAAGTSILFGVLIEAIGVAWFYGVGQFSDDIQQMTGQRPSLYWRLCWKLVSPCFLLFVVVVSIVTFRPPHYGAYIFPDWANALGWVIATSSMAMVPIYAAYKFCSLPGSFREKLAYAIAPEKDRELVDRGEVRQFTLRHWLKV

CC(C)=CCC[C@]1(C)[C@@H](CC=C(C)C)C[C@]2(CC=C(C)C)C(=O)C(CC=C(C)C)=C(O)[C@@]1(C(=O)C(C)C)C2=O
pIC50 [1]: 5.70 | pIC50 [2]: 5.70 | pIC50 [3]: 5.70 | pIC50 [4]: 5.70

CC(C)=CCC1=C2O[C@@H](C(C)(C)OO)C[C@@]23C[C@H](CC=C(C)C)C(C)(C)[C@@](C(=O)c2ccccc2)(C1=O)C3=O
inhibition at 10 µM [5]: 14.6% | inhibition at 10 µM [6]: 18.4% | inhibition at 10 µM [7]: -32.2%

CC[C@@H](C)C(=O)[C@]12C(=O)[C@]3(C)C[C@H](CC=C(C)C)[C@@]1(C)CC[C@H](C(C)(C)O)OC2=C(CC=C(C)C)C3=O
inhibition at 10 µM [5]: 8.65% | inhibition at 10 µM [6]: 8.64% | inhibition at 10 µM [7]: -41.2% | inhibition at 10 µM [8]: 24.9% | viability at 10 µM [9]: 70.8%

CC(C)=CC[C@H]1C[C@]2(CC=C(C)C)C(=O)C(C(=O)c3ccccc3)=C3O[C@H](C(C)(C)O)C[C@]3(C2=O)C1(C)C
inhibition at 10 µM [5]: 10.7% | inhibition at 10 µM [6]: 1.05% | inhibition at 10 µM [7]: 3.04% | viability at 10 µM [9]: 73.5%

CC(C)=CC[C@H]1C[C@@]2(C)C(=O)[C@](C(=O)c3ccccc3)(C(=O)C3=C2O[C@H](C(C)(C)O)C3)[C@]1(C)CCCC(C)C
viability at 10 µM [9]: 83%

CC(C)=CCC[C@]1(C)[C@@H](CC=C(C)C)CC2(C)C(=O)[C@@]3(CC=C(C)C)O[C@]2(O)[C@]1(C(=O)C(C)C)C3=O (some centres not stated)
inhibition at 10 µM [8]: 25.8%

CC(C)=CC[C@H]1C[C@@]2(CC=C(C)C)C(=O)[C@](C(=O)c3ccccc3)(C(=O)C3=C2O[C@@H](C(C)(C)O)C3)[C@]1(C)CCCC(C)C
inhibition at 10 µM [8]: 10.3%

CC(C)=CC[C@H]1C[C@@]2(C)C(=O)[C@](C(=O)C(C)C)(C(=O)C3=C2O[C@@H](C(C)(C)O)C3)[C@]1(C)CCCC(C)C
inhibition at 10 µM [8]: 23.3%

CC(C)=CCC1=C2OCC[C@@]23C[C@H](CC=C(C)C)C(C)(C)[C@@](C(=O)c2ccccc2)(C1=O)C3=O
inhibition at 10 µM [5]: 1.46% | inhibition at 10 µM [6]: -1.32% | inhibition at 10 µM [7]: 14.4%

CC(C)=CC[C@H]1CC(C)=C2OC(C)(C)[C@@H]3CC[C@@]1(C)[C@]23C(=O)C(C)C
inhibition at 10 µM [8]: 15.9%

CC(C)=CC[C@H]1C[C@@]2(C)C(=O)[C@](C(=O)C(C)C)(C(=O)C3=C2O[C@H](C(C)(C)O)C3)[C@]1(C)CCCC(C)C
viability at 10 µM [9]: 71.6%

CC[C@H](C)C(=O)C12C(=O)[C@]3(CC=C(C)C)O[C@@]1(O)C(C)(C[C@H](CC=C(C)C)[C@@]2(C)CCC=C(C)C)C3=O (some centres not stated)
inhibition at 10 µM [5]: 19% | inhibition at 10 µM [6]: -3.16% | inhibition at 10 µM [7]: -25.9% | inhibition at 10 µM [8]: 36.7% | viability at 10 µM [9]: 72.1%

CC(C)=CC[C@H]1C[C@]2(C)C(=O)C3=C(O[C@H](C(C)(C)O)C3)[C@@](C(=O)C(C)C)(C2=O)[C@]1(C)CCCC(C)C
viability at 10 µM [9]: 75.4%

CC(C)=CCC[C@]1(C)[C@@H](CC=C(C)C)CC2(CC=C(C)C)C(=O)[C@@]3(CC=C(C)C)O[C@]2(O)[C@]1(C(=O)C(C)C)C3=O (some centres not stated)
inhibition at 10 µM [8]: 14%

CC[C@H](C)C(=O)[C@@H]1C(=O)[C@@](C)(O)[C@@H](CC=C(C)C)C[C@@]1(C)CCC=C(C)C
inhibition at 10 µM [5]: -13.6% | inhibition at 10 µM [6]: 3.31% | inhibition at 10 µM [7]: -24.4% | inhibition at 10 µM [8]: 30.5%

CC(C)=CCC1=C2O[C@@H](C(C)(C)O)CC[C@]3(C)[C@@H](CC=C(C)C)C[C@](C)(C1=O)C(=O)[C@]23C(=O)C(C)C
inhibition at 10 µM [5]: 0.36% | inhibition at 10 µM [6]: 19.4% | inhibition at 10 µM [7]: -37.1% | inhibition at 10 µM [8]: 6.1%

C=C(C)[C@@H]1C[C@@]23C[C@@H](CC=C(C)C)C(C)(C)[C@@](CC=C(C)C)(C(=O)C(C(=O)c4ccccc4)=C2O1)C3=O
inhibition at 10 µM [5]: 6.64% | inhibition at 10 µM [6]: -0.2% | inhibition at 10 µM [7]: -29.7% | viability at 10 µM [9]: 73.1%

CC(C)=CCC[C@]1(C)C[C@H](CC=C(C)C)[C@](C)(O)C(=O)[C@H]1C(=O)C(C)C
inhibition at 10 µM [5]: 17.2% | inhibition at 10 µM [6]: 14.7% | inhibition at 10 µM [7]: -25.7%

CCC(C)C(=O)[C@]12C(=O)[C@](CC=C(C)C)(C[C@H](CC=C(C)C)[C@@]1(C)CCC=C(C)C)C(=O)C(CC=C(C)C)=C2O (some centres not stated) [ADHYPERFORIN]
pIC50 [1]: 5.70 | pIC50 [2]: 5.70 | pIC50 [10]: 5.70

COC(=O)c1cc(OC)c2c(c1-c1c(CO)cc(OC)c3c1OCO3)OCO2 [BICYCLOL]
inhibition at 10 µM [8]: 19.5%

O=c1[nH]cc(F)c(=O)[nH]1 [FLUOROURACIL]
inhibition at 10 µM [5]: 68.3% | inhibition at 10 µM [6]: 70.6% | inhibition at 10 µM [7]: 70.4%

CC(C)=CC[C@@]12C[C@H]3[C@@H](C=C(C)C)[C@@](C(=O)c4ccccc4)(C1=O)C(=O)[C@@](CC=C(C)C)(C2=O)C3(C)C [HYPERIBONE K]
inhibition at 10 µM [8]: 49% | viability at 10 µM [9]: 73.1%

Oc1ccc(/C=C/c2cc(O)cc(O)c2)cc1 [RESVERATROL]
viability at 10 µM [9]: 72.6%
